Compounds with a hit are over-represented: about 9.2% of the library has one in this group of screens.
ERa coact inh = ERα–SRC-1 coactivator interaction inhibitors, primary screen, biochemical, TR-FRET, ERα LBD, estradiol-bound; hit rate 1.7% among 86,000; inhibition, % at 25.6 µM; TR-FRET ER-alpha LBD / SRC-1 peptide; in the data active = inhibition above about 50%;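 note: 0% = receptor plus peptide control and 100% = peptide only without receptor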
ERa coact pot = enhancers of ERα–SRC-1 coactivator binding, primary screen, biochemical, TR-FRET, ERα LBD, low estradiol. hit rate 1.3% among 86,000. coactivator binding (% of control), % at 25.6 µM. TR-FRET ERalpha-LBD/SRC-Cy5 coactivator binding, 2 h; 100 = basal binding, no effect. Estrogen receptor (Homo sapiens), P03372; in the data active = activity above about 200%;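 note: binding measured in presence of low estradiol as agonist stimulus; 0% = peptide alone without receptor and 100% = receptor with peptide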
H69AR inhibit = proliferation blockers of H69AR lung cancer cells, primary screen, cell-based, human, 86K library | H69AR lung tumor viability, ATP luminescence, 72 h; active compounds read low | viability, % at 10 µM | hit rate 6% among 85,000 | AID 598, 2007;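 active = viability at or below 40%; inactive = viability above 40%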;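 note: multidrug resistant small cell line overexpressing MRP-1 efflux transporter; 100% = mean luminescence of untreated control wells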
Lung fibro prol = antiproliferative effect on LL 47 fibroblasts – human, LL 47 cells, CellTiter-Glo luminescence, primary screen; LL 47 human lung fibroblast viability, ATP luminescence; active compounds read low; viability, % at 10 µM; hit rate 1.1% among 85,000;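 active = viability at or below 50% in the single dose screen; inactive = viability above 50%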;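 note: compound exposure lasted 72 h before the ATP readout; 100% = median luminescence of untreated cell-only wells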
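Times – overnight cell rest, 72 h compound treatment at 37 °C · Test system – human lung fibroblast line LL 47, low passage · Amount – 1,150 cells in each well · Controls – cell-only wells, no compound · Doses – 0.1% DMSO in all compound wells · Measured by – CellTiter-Glo luminescence · Buffer or medium – IMEM plus 15% FBS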
ERb SRC1 inh = inhibitors of ERβ-SRC1 coactivator interaction, primary screen, biochemical, TR-FRET, ERβ LBD, SRC-1 peptide | TR-FRET ER-beta LBD / SRC1-Cy5 peptide binding; receptor agonist-loaded with 1 µM estradiol | inhibition, % at 25.6 µM | hit rate 1.3% among 86,000 | AID 633, 2007;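 active = compounds whose percent inhibition of the receptor-coactivator binding signal exceeds about 50% in the single-dose screen, limit read from the data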;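 note: 0% = receptor plus peptide wells without compound and 100% = peptide-only wells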
Target sequence (Q92731 whole entry, looked up, the tested form may be a part): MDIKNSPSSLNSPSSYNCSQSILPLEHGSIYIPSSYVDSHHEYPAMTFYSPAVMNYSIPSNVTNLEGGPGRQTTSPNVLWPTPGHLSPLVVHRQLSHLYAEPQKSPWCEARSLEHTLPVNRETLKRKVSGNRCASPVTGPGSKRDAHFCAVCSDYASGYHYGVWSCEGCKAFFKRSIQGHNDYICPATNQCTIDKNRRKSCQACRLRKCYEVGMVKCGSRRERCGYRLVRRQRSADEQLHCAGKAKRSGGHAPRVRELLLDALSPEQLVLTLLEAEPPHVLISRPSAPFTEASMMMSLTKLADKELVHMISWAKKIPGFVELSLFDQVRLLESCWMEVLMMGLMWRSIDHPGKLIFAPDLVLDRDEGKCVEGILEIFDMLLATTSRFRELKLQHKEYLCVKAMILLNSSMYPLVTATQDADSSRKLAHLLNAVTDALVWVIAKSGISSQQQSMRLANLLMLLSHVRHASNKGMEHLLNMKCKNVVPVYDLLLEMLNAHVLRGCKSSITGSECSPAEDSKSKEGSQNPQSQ
HUVEC inhibit = inhibitors of HUVEC proliferation, primary screen, cell-based, 384-well. viability, % at 10 µM (by protocol). CellTiter-Glo luminescence, 72 h; active compounds read low. AID 648, 2007. hit rate 1.1% among 86,000;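 active = viability at or below 30%; inactive = viability above 30%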;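 note: 100% = median luminescence of DMSO-only cell control wells on each plate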
An asterisk follows results filed as active; . = not tested or not shown; [ ] = remark or other dose.

SMILES	ERa coact inh	ERa coact pot	H69AR inhibit	Lung fibro prol	ERb SRC1 inh	HUVEC inhibit
CCn1c(SCC(N)=O)nnc1-c1ccc2[nH]c(C)c(C)c2c1	1	126	93	100	-4	42
Cc1nnc(NC(=O)CSc2nnc3scc(-c4ccc(C)c(C)c4)n23)s1	-23	259*	97	96	-15	88
CN(C)c1ccc(/C=[N+](\[O-])C(C)(C)/C=N/O)cc1	-4	114	30*	.	-10	97
Cc1nc2c(sc3nc4c(cc32)COC(C)(C)C4)c(=O)n1CC(=O)NCc1ccco1	13	78	24*	55	24	49
CCOCCCNC(=O)C(Cc1ccccc1)NC(=O)c1ccco1 (configuration not stated)	-9	136	87	97	-2	96
COc1ccc(C2c3cc(OC)c(OC)cc3CCN2C2CC(=O)N(c3ccccc3)C2=O)cc1OC (configuration not stated)	3	108	92	95	-4	106
CCOC(=O)Cc1csc(NC(=O)CSc2nc(N)c3c(C)c(C)sc3n2)n1	4	88	86	102	-5	90
CCOC(=O)CSc1ncnc2c1cnn2-c1ccccc1	-11	105	93	100	3	82
C=CCOc1ccc2nc(NC(=O)OC)[nH]c2c1	-4	106	33*	49*	-6	47
CCOC(=O)c1cc(NC(=O)CSc2nnc(CN3CCOCC3)n2C)ccc1Cl	-5	111	94	97	-3	95
Cn1c(=O)n(Cc2ccccc2)c(=O)c2c1nc1n2CCCN1Cc1ccccc1	-4	108	32*	91	-9	92
O=C(c1ccccc1F)N1CCN(S(=O)(=O)c2ccc(S(=O)(=O)N3CCCCC3)cc2)CC1	66*[fluorescence artefact?]	85	84	93	6	114
O=C(O)CSc1nnc(Cn2cnc3ccccc32)n1CCc1ccccc1	4	91	98	96	18	92
COc1cccc(N2CCN(c3ncccn3)CC2)c1	-2	338*[fluorescence artefact?]	97	100	-2	110
OC(c1ccccc1)c1nc2ccccc2s1 (configuration not stated)	-4	112	99	95	3	90
COc1ccccc1Oc1nc2c(c(=O)n(Cc3ccccc3F)c(=O)n2C)n1C	-10	108	40*	94	-2	91
O=c1nc(NCc2ccccc2Cl)cn[nH]1	1	110	91	100	2	91
CCOC(=O)Cc1nnc(NC(=O)c2ccccc2OC)s1	-11	109	107	106	7	100
COc1ccc(CNC(=O)C(c2ccc(C)o2)N(C(=O)c2csnn2)c2ccc(C(C)C)cc2)cc1 (configuration not stated)	7	105	38*	99	0	107
COC(=O)c1cc(OC)c(OC)cc1NC(=O)c1ccc(C)cc1	2	179	16*	94	3	68
CN(CCCCCCCCC(=O)/C=N/O)Cc1ccccc1	0	94	24*	96	-9	88
C=CCSc1nc(N)c(C(=O)Nc2ccccc2C)cc1C(N)=O	3	112	74	90	-1	95
Cc1onc(-c2c(F)cccc2Cl)c1C(=O)Nc1nc2ccccc2[nH]1	-4	108	33*	72	6	84
COc1ccc(-c2nn[nH]n2)cc1OC	-4	97	112	100	2	111
O=C(CC1(O)C(=O)N(Cc2ccccc2)c2ccccc21)c1ccncc1 (configuration not stated)	-4	102	17*	98	5	75
Cc1cc(NC(=O)c2cc(-c3ccncc3)nc3c(C)cccc23)no1	26	128	24*	50	15	33
Cc1cn(C(=O)c2ccccc2)c(=S)n1-c1ccc(Br)cc1	1	95	80	110	2	82

Bioassay records as filed in PubChem.
